# UBC13 polyUb: UBC13 polyubiquitin chain formation inhibitors, primary screen, biochemical, TR-FRET, uHTS | inhibition, % at 20 µM | actives 0.47% (n = 330,000) | AID 485273, 2010; in the data active means inhibition above about 45%, passing the limit was not always enough; inconclusive means no clear call, values can overlap the other calls
# Target sequence (P61088 whole entry, looked up): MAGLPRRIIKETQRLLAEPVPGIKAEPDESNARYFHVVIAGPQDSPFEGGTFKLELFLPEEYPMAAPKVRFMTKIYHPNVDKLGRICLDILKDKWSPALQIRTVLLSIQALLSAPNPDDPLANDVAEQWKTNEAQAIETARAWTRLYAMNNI
# ANO1 block: TMEM16A chloride channel inhibitors, primary screen, cell-based, HTS | HEK293 TMEM16A/YFP iodide influx fluorescence, ionomycin | normalized B-score (activity score, 25-100; higher = stronger inhibition) at 10 µM | actives 1.2% (n = 310,000);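 active means ratio plate-corrected score three or more library SD toward inhibition, starting fluorescence score within five deviations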;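 further: score derived from kinetic fluorescence span divided by baseline fluorescence per well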
# FID counter: compounds displacing fluorescent DNA intercalator, primary screen, artefact control for HCV NS3 helicase inhibitor project, biochemical, FID fluorescence. DNA fluorescent intercalator displacement. inhibition, % at 7.9 µM. actives 0.17% (n = 290,000); in the data active means inhibition above about 37%;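 further: 0% = vehicle and 100% = reference compound; higher means more ethidium bromide displaced from hairpin DNA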
# TMEM16A act: TMEM16A chloride channel activators or potentiators, primary screen, cell-based, HTS. Anoctamin-1 (Mus musculus), Q8BHY3. HEK293 TMEM16A/YFP-H148Q/I152L, iodide quench fluorescence; hits give low values. B-score at 10 µM. actives 0.3% (n = 340,000). AID 623877, 2012;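 active means fluorescence-ratio B-score plate-corrected deviation score at least 3 library SD below zero, with starting fluorescence score within 5 deviations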;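 further: channel opened by trigger with iodide after compound preincubation; score built on the fluorescence ratio of max minus min over baseline; more negative score means more quench and so TMEM16A activation or potentiation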
# Apaf-1 inh: inhibitors of human Apaf-1 apoptosome, primary screen, biochemical, DEVD-Rh110 fluorescence, uHTS; actives 0.71% (n = 330,000); AID 489030, 2010; reconstituted apoptosome caspase-3 activity; Apoptotic protease-activating factor 1 (Homo sapiens), O14727; inhibition, % at 20 µM; active means inhibition of at least 40% at 20 µM;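 further: plate controls were DMSO wells for no effect and DEVD-CHO caspase inhibitor wells for full effect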
#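 Assay system – apoptosome proteins · Medium – Hepes buffer, pH 7.5 · Also added – cytochrome c with DEVD-Rh110 · Timing – 30 min compound preincubation, 50 min activation, room temperature · Detection – Rh110 fluorescence, excitation 480 nm, emission 540 nm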
# Casp3 UBC13 ctr: CASP3 inhibitor validation, counterassay for project on UBE2N polyubiquitination blockers, biochemical, one dose | Recombinant caspase-3, Caspase-Glo 3/7 luminescence, 60 min | shares compounds with UBC13 polyUb | actives 4% (n = 1,400) | inhibition, % at 20 µM;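 active means mean inhibition across replicates above about 26%, limit read from the data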;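 further: plate controls were DMSO with caspase-3 for no effect and DMSO wells lacking enzyme for full effect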
# Target sequence (P42574 whole entry, looked up): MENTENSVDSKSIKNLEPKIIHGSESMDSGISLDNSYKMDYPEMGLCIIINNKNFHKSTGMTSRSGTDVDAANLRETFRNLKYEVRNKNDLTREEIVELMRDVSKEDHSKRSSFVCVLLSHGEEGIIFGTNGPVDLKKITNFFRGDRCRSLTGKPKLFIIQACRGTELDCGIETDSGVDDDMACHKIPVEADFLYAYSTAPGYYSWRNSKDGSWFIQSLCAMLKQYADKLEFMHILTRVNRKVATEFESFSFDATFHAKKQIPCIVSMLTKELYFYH
# UBC13 confirm: UBC13 polyubiquitination inhibitors, single-point retest, confirmation, biochemical, TR-FRET, single concentration; actives 68% (n = 1,400); inhibition, % at 10 µM; shares compounds with UBC13 polyUb; in the data active means inhibition above about 45%; inconclusive means no clear call, values can overlap the other calls
# * marks the source's active call; other numbers are inactive results; i = inactive; ? = inconclusive; nt = not tested or not shown. Only some compounds are listed: those with a hit (about 2.4% of all), similar ones and a draw of the others.
SMILES,UBC13 polyUb,ANO1 block,FID counter,TMEM16A act,Apaf-1 inh,Casp3 UBC13 ctr,UBC13 confirm
O=C(COc1ccc([N+](=O)[O-])cc1)Nc1ccc2c(c1)OCO2,0,i,3,i,8,nt,nt
O=C(NCCc1ccccc1F)C1CCCN1S(=O)(=O)c1ccc2ccccc2c1 (stereo not drawn),7,i,-36,i,14,nt,nt
Cc1c(NC(=O)c2ccc(C(=O)Nc3c(C)n(C)n(-c4ccccc4)c3=O)cc2)c(=O)n(-c2ccccc2)n1C,-4,i,-1,i,5,nt,nt
CCCCn1c(-c2cccs2)nc2nc3ccccc3nc21,56*,i,-1,i,19,-1,45*
NC(=O)c1nsc(C(=O)N(CCc2ccccc2)C(C(=O)NC2CCCC2)c2ccco2)c1N (stereo not drawn),14,i,-14,i,17,nt,nt
CC(C)(C)c1nn2cnnc2n(/N=C/c2ccc(O)cc2)c1=O,-9,i,0,i,-12,nt,nt
Cc1c(Br)c(C(=O)NNC(=O)c2ccc(C(C)(C)C)cc2)nn1C,56*,i,-15,i,-24,0,57*
O=C(O)C1CCN(c2nc(-c3ccccc3)nc3c2oc2ccccc23)CC1,-16,i,-9,i,3,nt,nt
NC1=NC[C@H](Cc2ccc(O)cc2)N1CCc1cccc2ccccc12,61*,i,nt,i,23,-2,50*
Cc1ccc(C)c(-n2c(SCC(=O)NC(C(=O)O)C(C)C)nnc2-c2cccc(Cl)c2)c1 (stereo not drawn),-20,i,-42,i,5,nt,nt
COc1cc(C2C=C(c3cccs3)Nc3ncnn32)cc(OC)c1OC (stereo not drawn),nt,nt,-8,i,nt,nt,nt
CCc1nnc(NC(=O)CSc2ncnc3c2cnn3-c2ccc(OC)cc2)s1,16,i,-6,i,-4,nt,nt
CCCC(C(=O)NC(C)(C)C)N(Cc1ccccc1Cl)C(=O)c1snc(C(N)=O)c1N (stereo not drawn),49*,i,-29,i,13,-2,61*
CCC(=O)NC(C)c1cc(Cl)c2cccnc2c1O (stereo not drawn),-15,nt,nt,i,-6,nt,nt
NCCCC[C@@H]1NC(=O)c2cc([N+](=O)[O-])cc(I)c2SC[C@@H](C(N)=O)NC(=O)[C@H](Cc2ccc(O)cc2)NC1=O,59*,i,7,i,6,0,81*
CCCCOc1ccc(C(=O)NNC(=O)c2cnccn2)cc1OC,64*,nt,nt,i,-5,-3,24
CCn1c(=O)c2cc(C(=O)NCCCOC)sc2c2ccccc21,22,i,-26,i,6,nt,nt
Cc1cc(C(=O)NNC(=S)NC(=O)/C=C/c2ccccc2Cl)n[nH]1,92*,i,-10,i,-1,-6,89*
NS(=O)(=O)c1ccc(CCNC(=O)C2CCN(c3ncnc4c3nc3n4CCCCC3)CC2)cc1,55*,i,-29,i,-8,-7,59*
O=C(C1CCCN(S(=O)(=O)c2cccnc2)C1)N1CCN(c2ccccn2)CC1 (stereo not drawn),-5,i,-12,i,-7,nt,nt
O=C(NCCCN1CCOCC1)c1ccc2c(=O)n(Cc3cccc(Br)c3)c(=S)[nH]c2c1,49*,i,14,i,22,-2,60*
COc1cc(-c2cc(C(=O)Nc3ccc(S(N)(=O)=O)cc3)c3ccccc3n2)cc(OC)c1OC,60*,i,-27,i,15,-1,48*
COc1ccccc1NC(=O)CNC(=O)CC12CC3CC(CC(C3)C1)C2,80*,nt,nt,i,8,3,79*
O=C(COC(=O)c1cc(=O)[nH]c(=O)[nH]1)Nc1cccc(Cl)c1,66*,nt,nt,i,3,3,51*
CCOC(=O)Cc1csc(/N=C/c2c(O)n(-c3ccccc3C(F)(F)F)c(=O)c3ccccc23)n1,-17,i,-7,i,-16,nt,nt
SMILES,UBC13 polyUb,ANO1 block,FID counter,TMEM16A act,Apaf-1 inh,Casp3 UBC13 ctr,UBC13 confirm
COCCn1c(SCC(N)=O)nc2c(c1=O)SC(C)C2 (stereo not drawn),49*,i,-7,i,5,-4,-4
CCN(CC(=O)NCc1ccc(Cl)cc1)C(=O)CSCC(=O)Nc1cccc(C)c1,8,i,-28,i,1,nt,nt
CC1CCCC(NC(=O)CSc2ncnc3ccccc23)C1C (stereo not drawn),46*,nt,nt,i,-1,3,34
Cc1oc2ncnc(N)c2c1C,26,i,2,i,2,nt,nt
CCOC(=O)c1c(NC(C)=O)sc2c(OCC(O)CNC(C)(C)C)c(Br)ccc12 (stereo not drawn),46*,i,22,-7.1*,13,-6,74*
CC(C)(C)NC(=O)NC(=O)CN1CCN(C(c2ccccc2)c2ccccc2)CC1,-22,i,-3,i,11,nt,nt
CCC(C)[C@H]1CN=C(N)N1CCc1cccc2ccccc12 (stereo partly drawn),45*,i,nt,i,39,2,51*
CCOc1ccc(N(C(=O)c2snc(C(N)=O)c2N)C(C(=O)NC2CCCC2)C(C)C)cc1 (stereo not drawn),70*,i,-35,i,29,5,78*
Cc1nc2ccccn2c1C(=O)N/N=C/c1ccccc1[N+](=O)[O-],63*,i,1,i,-28,-5,-3
COc1ccccc1NC(=O)COC(=O)c1cc(C)nc2ccccc12,48*,nt,nt,i,4,1,25
CC1CCN(CCNC(=O)c2ccc3c(=O)n(Cc4ccc(Cl)cc4)c(=S)[nH]c3c2)CC1,45*,i,15,i,36,-3,61*
CC(C)C(NCC(=O)Nc1ccccc1C(=O)NC1CC1)c1ccccc1 (stereo not drawn),-5,nt,nt,i,2,nt,nt
Cc1ccc(-c2oc3ncnc(N)c3c2-c2ccc(C)cc2)cc1,88*,i,-3,i,25,-2,82*
CCCCN(CC)CCNC(=O)c1cc2c(=O)n(CC)c3ccccc3c2s1,72*,i,19,i,6,-3,91*
COc1ccc(OC)c(S(=O)(=O)Nc2cc(OC)c(Cl)cc2OC)c1,7,i,-16,i,-4,nt,nt
CCCCC(=O)OCC(=O)N1N=C(c2c[nH]c3ccccc23)C(O)C1c1ccc(OC)cc1 (stereo not drawn),8,25*,-18,i,39,nt,nt

# Compound activity: PubChem BioAssay, several laboratories
